Activity calls are given as the source filed them. No cut-off for these calls is given here.
Legend:
[1] = tested on: SW480; test: Antiproliferative activity against human SW480 cells assessed as inhibition of cell viability measured for 6 to 7 days by cell titer glo assay; assay type: functional, cell-based
Outline: (§1)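 Cells seeded in recommended growth medium, held overnight at 37°C in 5% CO2, then exposed to serial dilutions of inhibitor for 6–7 d. A time-zero plate was read with CellTiter-Glo at dosing. Luminescent viability read at the end. No-cell wells subtracted as background, data expressed as percent of DMSO control.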

[2] = Antiproliferative activity against human RKOE6 cells assessed as inhibition of cell viability measured for 6 to 7 days by cell titer glo assay; assay type: functional, cell-based; outline: as §1
[3] = tested on: HCT-8; test: Antiproliferative activity against human HCT-8 cells assessed as inhibition of cell viability measured for 6 to 7 days by cell titer glo assay; assay type: functional, cell-based
Outline: (§2)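 Tumor lines plated in recommended growth media, overnight at 37°C, 5% CO2, then given serial dilutions; a T=0 plate read with CellTiter-Glo at dosing. After 6–7 d of exposure, viability read by CellTiter-Glo luminescence. No-cell wells subtracted, data expressed as % of DMSO control.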

[4] = tested on: NCI-H630; test: Antiproliferative activity against human NCI-H630 cells assessed as inhibition of cell viability measured for 6 to 7 days by cell titer glo assay; assay type: functional, cell-based; outline: as §1
[5] = tested on: HeLa; test: Antiproliferative activity against human HeLa cells assessed as inhibition of cell viability measured for 6 to 7 days by cell titer glo assay; assay type: functional, cell-based
Outline: (§3)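 Cells seeded in recommended growth medium, incubated overnight at 37°C in 5% CO2, then exposed to serial dilutions of inhibitor for 6–7 d. A parallel plate was read with CellTiter-Glo at compound addition as a T=0 value. The luminescent viability readout had no-cell background subtracted and was expressed as % of DMSO control.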

[6] = tested on: BXPC-3; test: Antiproliferative activity against human BXPC-3 cells assessed as inhibition of cell viability measured for 6 to 7 days by cell titer glo assay; assay type: functional, cell-based; outline: as §2
[7] = tested on: PANC-1; test: Antiproliferative activity against human PANC-1 cells assessed as inhibition of cell viability measured for 6 to 7 days by cell titer glo assay; assay type: functional, cell-based; outline: as §1
[8] = tested on: SK-MEL-2; test: Antiproliferative activity against human SK-MEL-2 cells assessed as inhibition of cell viability measured for 6 to 7 days by cell titer glo assay; assay type: functional, cell-based; outline: as §1
[9] = tested on: HEC-1B cell line; test: Antiproliferative activity against human HEC-1B cell line assessed as inhibition of cell viability measured for 6 to 7 days by cell titer glo assay; assay type: functional, cell-based; outline: as §2
[10] = tested on: NCI-H1155; test: Antiproliferative activity against human NCI-H1155 cells assessed as inhibition of cell viability measured for 6 to 7 days by cell titer glo assay; assay type: functional, cell-based; outline: as §3
[11] = tested on: U-266; test: Antiproliferative activity against human U266B1 cells assessed as inhibition of cell viability measured for 6 to 7 days by cell titer glo assay; assay type: functional, cell-based
[12] = tested on: DB; test: Antiproliferative activity against human DB cells assessed as inhibition of cell viability measured for 6 to 7 days by cell titer glo assay; assay type: functional, cell-based; outline: as §2
[13] = tested on: SU-DHL10; test: Antiproliferative activity against human SU-DHL-10 cells assessed as inhibition of cell viability measured for 6 to 7 days by cell titer glo assay; assay type: functional, cell-based; outline: as §1
[14] = tested on: Rec1; test: Antiproliferative activity against human REC1 cells assessed as inhibition of cell viability measured for 6 to 7 days by cell titer glo assay; assay type: functional, cell-based; outline: as §1
[15] = tested on: Daudi; test: Antiproliferative activity against human Daudi cells assessed as inhibition of cell viability measured for 6 to 7 days by cell titer glo assay; assay type: functional, cell-based; outline: as §2
[16] = tested on: P3HR-1; test: Antiproliferative activity against human P3HR-1 cells assessed as inhibition of cell viability measured for 6 to 7 days by cell titer glo assay; assay type: functional, cell-based; outline: as §1
[17] = Antiproliferative activity against human 1A2 cells assessed as inhibition of cell viability measured for 6 to 7 days by cell titer glo assay; assay type: functional, cell-based; outline: as §2
[18] = Antiproliferative activity against human Hs 445 cells assessed as inhibition of cell viability measured for 6 to 7 days by cell titer glo assay; assay type: functional, cell-based; outline: as §3
[19] = tested on: JVM-3; test: Antiproliferative activity against human JVM-3 cells assessed as inhibition of cell viability measured for 6 to 7 days by cell titer glo assay; assay type: functional, cell-based; outline: as §3
[20] = tested on: MV4-11; test: Antiproliferative activity against human MV4-11 cells assessed as inhibition of cell viability measured for 6 to 7 days by cell titer glo assay; assay type: functional, cell-based; outline: as §3
[21] = Antiproliferative activity against human M-07e cells assessed as inhibition of cell viability measured for 6 to 7 days by cell titer glo assay; assay type: functional, cell-based; outline: as §3
[22] = tested on: HEL 92.1.7; test: Antiproliferative activity against human HEL 92.1.7 cells assessed as inhibition of cell viability measured for 6 to 7 days by cell titer glo assay; assay type: functional, cell-based; outline: as §2
[23] = tested on: MEG-01; test: Antiproliferative activity against human MEG-01 cells assessed as inhibition of cell viability measured for 6 to 7 days by cell titer glo assay; assay type: functional, cell-based; outline: as §3
[24] = tested on: MOLT-4; test: Antiproliferative activity against human MOLT-4 cells assessed as inhibition of cell viability measured for 6 to 7 days by cell titer glo assay; assay type: functional, cell-based; outline: as §3
[25] = Antiproliferative activity against human SKW-3 cells assessed as inhibition of cell viability measured for 6 to 7 days by cell titer glo assay; assay type: functional, cell-based; conditions: SKW3; outline: as §1
[26] = tested on: A549; test: Effect on cell cycle distribution in human A549 cells assessed as decrease in 2N DNA content incubated for 24 to 72 hrs by flow cytometry based analysis; assay type: functional; conditions: dose 2-5000 nM, time 24-72 hrs
[27] = tested on: A549; test: Effect on cell cycle distribution in human A549 cells assessed as increase in >4N DNA content at 2 to 5000 nM incubated for 24 to 72 hrs by flow cytometry based analysis; assay type: functional; conditions: dose 2-5000 nM, time 24-72 hrs
[28] = tested on: COLO 205; test: Induction of apoptosis in human COLO 205 cells assessed as PARP cleavage at 10 nmol/L incubated for 24 hrs by Western blot analysis; assay type: functional, cell-based
[29] = tested on: A549; test: Induction of mitotic alteration in human A549 cells formation of malformed bipolar at 12 to 330 nmol/L incubated for 24 hrs by immunofluorescent microscopy based analysis; assay type: functional, cell-based; conditions: dose lower […], dose upper 330.0 nmol/L
[30] = In vivo inhibition of Aurora B in human HCT-116 cells xenografted in athymic nude mouse assessed as reduction in HH3-S10 phosphorylation at 100 mg/kg, ip single dose measured upto 24 hrs relative to control; assay type: functional; set-up: scale not given: the % may be the effect or the level left
[31] = Toxicity in SCID nude mouse xenografted with human HCT-116 cells assessed as body weight loss at 25 to 100 mg/kg, ip administered once daily for 5 consecutive days with 2 days off scheduled for 3 cycles measured upto 60 days relative to control; assay type: organism-based; conditions: in vivo, 1440 h, dose 25-100 mg/kg, time < 60 day
[32] = Antiproliferative activity against HUVEC cells assessed as reduction in cell viability measured after 6 days by cell titer glo assay; assay type: toxicity, cell-based; conditions: human
Outline: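 HUVECs (primary) in EGM-2 with 2% FBS and supplements, assayed in cycling and nonproliferating states. Cycling: 500 cells/well seeded 1 d before dosing. Nonproliferating: 35,000 cells in half-area wells seeded 4 d ahead, fresh media next day and media changed 1 d before dosing. 2-fold dilutions 20000 to 0.15 nmol/L, 6 d at 37°C, 5% CO2. CellTiter-Glo 30 min, background-subtracted, % of DMSO control.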

[33] = tested on: MV-4-11 (human); test: Antitumor activity in human MV-4-11 cells xenografted in NOD-SCID mouse assessed as median survival time at 10 mg/kg, ip administered once daily for 5 consecutive days with 2 days off scheduled for 3 cycles measured upto 120 days; conditions: time <= 120 day

`CCn1cc(-c2ccnc3[nH]c(-c4cccc(CN(C)C)c4)cc23)c(-c2ccc(NC(=O)N(C)C)cc2)n1` [GSK-1070916] gave an EC50 [1] of 3 nM, an EC50 [2] of 7 nM and an EC50 [3] of 38 nM. For the same molecule, the EC50 [4] was 127 nM, the EC50 [5] was 13 nM and the EC50 [6] was 3 nM. For the same molecule, the EC50 [7] was 13 nM, the EC50 [8] was 2 nM and the EC50 [9] was 4 nM. For the same molecule, the EC50 [10] was 40 nM, the EC50 [11] was 422 nM and the EC50 [12] was 11 nM. For the same molecule, the EC50 [13] was 15 nM, the EC50 [14] was 77 nM and the EC50 [15] was 5 nM. It also gave an EC50 [16] of 8 nM, an EC50 [17] of 9 nM and an EC50 [18] of 5 nM. For the same molecule, the EC50 [19] was 2 nM, the EC50 [20] was 7 nM and the EC50 [21] was 13 nM. The EC50 [22] was 60 nM, the EC50 [23] was 44 nM and the EC50 [24] was 3 nM. For the same molecule, the EC50 [25] was 5 nM, the Activity [26] was “Active” and the Activity [27] was “Active”. For the same molecule, the Activity [28] was “Active”, the Activity [29] was “Active” and the Activity [30] was greater than 60%. For the same molecule, the Activity [31] was less than 15%, the EC50 at 6 days [32] was 3900 nM and the MST [33] was 70 days.

From ChEMBL document CHEMBL5705886, “GSK1070916, a potent Aurora B/C kinase inhibitor with broad antitumor activity in tissue culture cells and human tumor xenograft models” (Mol Cancer Ther, 2009)
